How the values were obtained:
Rattus norvegicus [1] = test: Evaluated for the distribution of radioactivity in tissues of female Fischer rats lungs after 5 minutes intravenous administration; dose/g, range 1.41-2.17; assay type: ADME, organism-based, Lung; settings: in vivo
Rattus norvegicus [2] = test: Evaluated for the distribution of radioactivity in tissues of female Fischer rats heart after 5 minutes intravenous administration; dose/g, range 3.80-5.74; assay type: ADME, organism-based; settings: in vivo
Rattus norvegicus [3] = test: Evaluated for the distribution of radioactivity in tissues of female Fischer rats liver after 5 minutes intravenous administration; dose/g, range 1.04-2.56; assay type: ADME, organism-based; settings: in vivo
Rattus norvegicus [4] = test: Evaluated for the distribution of radioactivity in tissues of female Fischer rats heart after 30 minutes intravenous administration; dose/g, range 3.17-4.70; assay type: ADME, organism-based; settings: in vivo, 0.5 h
Rattus norvegicus [5] = test: Evaluated for the distribution of radioactivity in tissues of female Fischer rats blood after 60 minutes intravenous administration; dose/g, range 0.12-0.14; assay type: ADME, organism-based; settings: in vivo, 1 h
Rattus norvegicus [6] = test: Evaluated for the distribution of radioactivity in tissues of female Fischer rats kidneys after 30 minutes intravenous administration; dose/g, range 8.28-10.72; assay type: ADME, organism-based, Kidney; settings: in vivo, 0.5 h
Rattus norvegicus [7] = test: Evaluated for the distribution of radioactivity in tissues of female Fischer rats blood after 30 minutes intravenous administration; dose/g, range 0.10-0.13; assay type: ADME, organism-based; settings: in vivo, 0.5 h
Rattus norvegicus [8] = test: Evaluated for the distribution of radioactivity in tissues of female Fischer rats thyroid after 5 minutes intravenous administration; dose/g, range 26-49; assay type: ADME, organism-based, Thyroid gland; settings: in vivo
Rattus norvegicus [9] = test: Evaluated for the distribution of radioactivity in tissues of female Fischer rats liver after 30 minutes intravenous administration; dose/g, range 0.55-0.71; assay type: ADME, organism-based; settings: in vivo, 0.5 h
Rattus norvegicus [10] = test: Evaluated for the distribution of radioactivity in tissues of female Fischer rats heart after 60 minutes intravenous administration; dose/g, range 3.51-5.44; assay type: ADME, organism-based; settings: in vivo, 1 h
Rattus norvegicus [11] = test: Evaluated for the distribution of radioactivity in tissues of female Fischer rats lungs after 30 minutes intravenous administration; dose/g, range 0.91-1.74; assay type: ADME, organism-based, Lung; settings: in vivo, 0.5 h
Rattus norvegicus [12] = test: Evaluated for the distribution of radioactivity in tissues of female Fischer rats blood after 5 minutes intravenous administration; dose/g, range 0.27-0.33; assay type: ADME, organism-based; settings: in vivo
Rattus norvegicus [13] = test: Evaluated for the distribution of radioactivity in tissues of female Fischer rats liver after 60 minutes intravenous administration; dose/g, range 0.44-0.54; assay type: ADME, organism-based; settings: in vivo, 1 h
Method in brief: (§1)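 Female Fischer 344 rats (10-12 weeks, 170-200 g), fed ad libitum, got a single iv tail-vein injection under ether anaesthesia of the 125I-labelled cation (2.85-8.38 μCi). The tracer was dissolved in Me2SO, diluted with saline to 1% Me2SO and filtered. At the set times rats were killed by cervical fracture and blood taken by cardiac puncture. Organs were rinsed, blotted, weighed and gamma-counted against injectate standards. Results are %dose/g, mean and range, n=5. Thyroid weight was taken as 7.5 mg/100 g body weight.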

Rattus norvegicus [14] = test: Evaluated for the distribution of radioactivity in tissues of female Fischer rats kidneys after 5 minutes intravenous administration; dose/g, range 1.04-2.56; assay type: ADME, organism-based, Kidney; settings: in vivo
Rattus norvegicus [15] = test: Evaluated for the distribution of radioactivity in tissues of female Fischer rats thyroid after 60 minutes intravenous administration; dose/g, range 26-42; assay type: ADME, organism-based, Thyroid gland; settings: in vivo, 1 h; method in brief: as §1
Rattus norvegicus [16] = test: Evaluated for the distribution of radioactivity in tissues of female Fischer rats thyroid after 30 minutes intravenous administration; dose/g, range 26-40; assay type: ADME, organism-based, Thyroid gland; settings: in vivo, 0.5 h
Rattus norvegicus [17] = test: Evaluated for the distribution of radioactivity in tissues of female Fischer rats lungs after 60 minutes intravenous administration; dose/g, range 1.07-1.26; assay type: ADME, organism-based, Lung; settings: in vivo, 1 h; method in brief: as §1
Rattus norvegicus [18] = test: Evaluated for the distribution of radioactivity in tissues of female Fischer rats kidneys after 60 minutes intravenous administration; dose/g, range 5.67-8.41; assay type: ADME, organism-based, Kidney; settings: in vivo, 1 h
Rattus norvegicus [19] = test: Evaluated for the distribution of radioactivity in tissues of female Fischer rats lungs after 30 minutes intravenous administration; dose/g, range 0.99-1.23; assay type: ADME, organism-based, Lung; settings: in vivo, 0.5 h
Rattus norvegicus [20] = test: Evaluated for the distribution of radioactivity in tissues of female Fischer rats blood after 60 minutes intravenous administration; dose/g, range 0.15-0.23; assay type: ADME, organism-based; settings: in vivo, 1 h
Rattus norvegicus [21] = test: Evaluated for the distribution of radioactivity in tissues of female Fischer rats thyroid after 5 minutes intravenous administration; dose/g, range 22-25; assay type: ADME, organism-based, Thyroid gland; settings: in vivo
Rattus norvegicus [22] = test: Evaluated for the distribution of radioactivity in tissues of female Fischer rats blood after 5 minutes intravenous administration; dose/g, range 0.25-0.34; assay type: ADME, organism-based; settings: in vivo
Rattus norvegicus [23] = test: Evaluated for the distribution of radioactivity in tissues of female Fischer rats blood after 30 minutes intravenous administration; dose/g, range 0.22-0.32; assay type: ADME, organism-based; settings: in vivo, 0.5 h
Rattus norvegicus [24] = test: Evaluated for the distribution of radioactivity in tissues of female Fischer rats liver after 5 minutes intravenous administration; dose/g, range 1.26-2.45; assay type: ADME, organism-based; settings: in vivo
Rattus norvegicus [25] = test: Evaluated for the distribution of radioactivity in tissues of female Fischer rats heart after 60 minutes intravenous administration; dose/g, range 3-3.70; assay type: ADME, organism-based; settings: in vivo, 1 h
Rattus norvegicus [26] = test: Evaluated for the distribution of radioactivity in tissues of female Fischer rats kidneys after 60 minutes intravenous administration; dose/g, range 4.59-8.81; assay type: ADME, organism-based, Kidney; settings: in vivo, 1 h
Rattus norvegicus [27] = test: Evaluated for the distribution of radioactivity in tissues of female Fischer rats kidneys after 30 minutes intravenous administration; dose/g, range 10.5-14.4; assay type: ADME, organism-based, Kidney; settings: in vivo, 0.5 h
Rattus norvegicus [28] = test: Evaluated for the distribution of radioactivity in tissues of female Fischer rats liver after 60 minutes intravenous administration; dose/g, range 0.24-0.30; assay type: ADME, organism-based; settings: in vivo, 1 h
Rattus norvegicus [29] = test: Evaluated for the distribution of radioactivity in tissues of female Fischer rats heart after 5 minutes intravenous administration; dose/g, range 2.78-3.62; assay type: ADME, organism-based; settings: in vivo
Rattus norvegicus [30] = test: Evaluated for the distribution of radioactivity in tissues of female Fischer rats lungs after 60 minutes intravenous administration; dose/g, range 0.83-2.11; assay type: ADME, organism-based, Lung; settings: in vivo, 1 h
Rattus norvegicus [31] = test: Evaluated for the distribution of radioactivity in tissues of female Fischer rats kidneys after 5 minutes intravenous administration; dose/g, range 10.7-16.9; assay type: ADME, organism-based, Kidney; settings: in vivo
Rattus norvegicus [32] = test: Evaluated for the distribution of radioactivity in tissues of female Fischer rats liver after 30 minutes intravenous administration; dose/g, range 0.57-0.72; assay type: ADME, organism-based; settings: in vivo, 0.5 h
Rattus norvegicus [33] = test: Evaluated for the distribution of radioactivity in tissues of female Fischer rats lungs after 5 minutes intravenous administration; dose/g, range 0.95-1.49; assay type: ADME, organism-based, Lung; settings: in vivo
Rattus norvegicus [34] = test: Evaluated for the distribution of radioactivity in tissues of female Fischer rats thyroid after 30 minutes intravenous administration; dose/g, range 32-42; assay type: ADME, organism-based, Thyroid gland; settings: in vivo, 0.5 h
Rattus norvegicus [35] = test: Evaluated for the distribution of radioactivity in tissues of female Fischer rats heart after 30 minutes intravenous administration; dose/g, range 2.67-4.31; assay type: ADME, organism-based; settings: in vivo, 0.5 h
Rattus norvegicus [36] = test: Evaluated for the distribution of radioactivity in tissues of female Fischer rats thyroid after 60 minutes intravenous administration; dose/g, range 30-53; assay type: ADME, organism-based, Thyroid gland; settings: in vivo, 1 h

I/C=C/CCC[P+](c1ccccc1)(c1ccccc1)c1ccccc1.[I-]
Distribution (Rattus norvegicus [1]): 1.72%
Distribution (Rattus norvegicus [2]): 4.4%
Distribution (Rattus norvegicus [3]): 1.48%
Distribution (Rattus norvegicus [4]): 3.99%
Distribution (Rattus norvegicus [5]): 0.14%
Distribution (Rattus norvegicus [6]): 9.36%
Distribution (Rattus norvegicus [7]): 0.12%
Distribution (Rattus norvegicus [8]): 37%
Distribution (Rattus norvegicus [9]): 0.62%
Distribution (Rattus norvegicus [10]): 4.19%
Distribution (Rattus norvegicus [11]): 1.28%
Distribution (Rattus norvegicus [12]): 0.29%
Distribution (Rattus norvegicus [13]): 0.49%
Distribution (Rattus norvegicus [14]): 1.48%
Distribution (Rattus norvegicus [15]): 33%
Distribution (Rattus norvegicus [16]): 31%
Distribution (Rattus norvegicus [17]): 1.18%
Distribution (Rattus norvegicus [18]): 6.8%

I/C=C/CCC[As+](c1ccccc1)(c1ccccc1)c1ccccc1.[I-]
Distribution (Rattus norvegicus [19]): 1.09%
Distribution (Rattus norvegicus [20]): 0.19%
Distribution (Rattus norvegicus [21]): 23%
Distribution (Rattus norvegicus [22]): 0.31%
Distribution (Rattus norvegicus [23]): 0.26%
Distribution (Rattus norvegicus [24]): 1.78%
Distribution (Rattus norvegicus [25]): 3.37%
Distribution (Rattus norvegicus [26]): 6.92%
Distribution (Rattus norvegicus [27]): 12.01%
Distribution (Rattus norvegicus [28]): 0.27%
Distribution (Rattus norvegicus [29]): 3.22%
Distribution (Rattus norvegicus [30]): 1.31%
Distribution (Rattus norvegicus [31]): 13.14%
Distribution (Rattus norvegicus [32]): 0.64%
Distribution (Rattus norvegicus [33]): 1.24%
Distribution (Rattus norvegicus [34]): 37%
Distribution (Rattus norvegicus [35]): 3.17%
Distribution (Rattus norvegicus [36]): 43%

From ChEMBL document CHEMBL1122900, “Effects of alkyl and aryl substitution on the myocardial specificity of radioiodinated phosphonium, arsonium, and ammonium cations” (J Med Chem, 1985)
